Experiments:
[1] = Partition coefficient (logP) of the compound; format: physicochemical; conditions: octanol/water
[2] = t1/2 in dog; format: ADME, organism-based, Canis lupus familiaris; conditions: in vivo
How it was run: (§1)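 Dog pharmacokinetics after oral dosing at 1 mg/kg, or at 0.7 or 0.5 mg/kg where footnoted. Cmax (µM) and oral half-life (h) from plasma levels.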

[3] = Maximum plasma concentration (Cmax) in dog at a dose of […] mg/kg; format: ADME, organism-based, Canis lupus familiaris
Homo sapiens [4] = species: Homo sapiens; assay: Human microsome stabilities are reported as the ratio of the % remaining after a 1 hr incubation versus the internal standard thrombin inhibitor; format: functional; design: unit not given here
Homo sapiens [5] = species: Homo sapiens; assay: Concentration required to double the activated partial thromboplastin time (aPPT) in human plasma; format: functional, cell-free
How it was run: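 Anticoagulant assay in human plasma. The value is the concentration of inhibitor that doubles the activated partial thromboplastin time (2×aPTT).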

Prothrombin = Prothrombin (Homo sapiens, UniProt P00734); assay: Inhibitory activity against human thrombin
[6] = Compound was tested for percent protein binding (PB) in dog; format: ADME, organism-based, Canis lupus familiaris; conditions: read-out: PB (converted)
How it was run: (§2)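 Plasma protein binding given as percent free drug, measured in dog plasma and in human plasma.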

[7] = Compound was tested for percent protein binding (PB) in human; format: ADME; conditions: read-out: PB (converted); how it was run: as §2
[8] = Vd in dog; format: ADME, organism-based, Canis lupus familiaris; conditions: in vivo
How it was run: (§3)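 Dog pharmacokinetics. Parameters are plasma clearance (mL/min/kg), volume of distribution (L/kg), iv half-life (h) and oral bioavailability F (%).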

[9] = Plasma clearance (pharmacokinetic parameter) in dog was determined; format: ADME, organism-based, Canis lupus familiaris; conditions: read-out: Clp; how it was run: as §3
[10] = Half life period after intravenous administration in dog; format: ADME, organism-based, Canis lupus familiaris; conditions: in vivo; how it was run: as §3
[11] = Maximum plasma concentration (Cmax) in dog at a dose of 1 mg/kg; format: ADME, organism-based, Canis lupus familiaris; design: dose 1 mg/kg; how it was run: as §1
[12] = Oral bioavailability in dog; format: ADME, organism-based, Canis lupus familiaris; conditions: in vivo; how it was run: as §3
[13] = Vd (1 mg/kg) was determined in dog (in vivo); format: ADME, organism-based, Canis lupus familiaris
How it was run: (§4)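 Plasma clearance and volume of distribution determined at a species-specific dose: 1 mg/kg for dog, 10 mg/kg for rat, 5 mg/kg for rhesus.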

[14] = Maximum plasma concentration (Cmax) in rhesus monkey(in vivo) at a dose of 5 mg/kg; format: ADME, organism-based; design: dose 5 mg/kg; conditions: cercopithecidae
How it was run: (§5)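 Maximum plasma concentration in rat (10 mg/kg) and in rhesus (5 mg/kg), each measured at the dose stated for its species.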

[15] = Plasma clearance (pharmacokinetic parameter) in dog (in vivo) at a dose of 1 mg/kg; format: ADME, organism-based, Canis lupus familiaris; design: dose 1 mg/kg; conditions: read-out: Clp; how it was run: as §4
[16] = Plasma clearance (pharmacokinetic parameter) in rat (in vivo) at a dose of 10 mg/kg; format: ADME, organism-based; design: dose 10 mg/kg; conditions: read-out: Clp; how it was run: as §4
[17] = Plasma clearance (pharmacokinetic parameter) in rhesus (in vivo) at a dose of 5 mg/kg; format: ADME, organism-based, Macaca mulatta; design: dose 5 mg/kg; conditions: rhesus monkey, read-out: Clp; how it was run: as §4
[18] = Maximum plasma concentration (Cmax) in rat (in vivo) at a dose of 10 mg/kg; format: ADME, organism-based; design: dose 10 mg/kg; how it was run: as §5
[19] = Half life period after intravenous administration (1 mg/kg) was determined in dog (in vivo); format: ADME, organism-based, Canis lupus familiaris
[20] = Maximum plasma concentration (Cmax) in dog (in vivo) at a dose of 1 mg/kg; format: ADME, organism-based, Canis lupus familiaris; design: dose 1 mg/kg; how it was run: as §1
[21] = Oral bioavailability (10 mg/kg) was determined in rat; format: ADME, organism-based; conditions: in vivo
[22] = Half life period after intravenous administration (10 mg/kg) was determined in rat (in vivo); format: ADME, organism-based
[23] = Half life period after intravenous administration (5 mg/kg) was determined in rhesus (in vivo); format: ADME, organism-based, Macaca mulatta; conditions: rhesus monkey
[24] = Vd (10 mg/kg) was determined in rat (in vivo); format: ADME, organism-based; how it was run: as §4
[25] = Vd (5 mg/kg) was determined in rhesus (in vivo); format: ADME, organism-based, Macaca mulatta; conditions: rhesus monkey; how it was run: as §4
Rattus norvegicus [26] = assay: […] activated partial thromboplastin time(APPT) after intravenous administration in rat model of FeCl3-induced carotid thrombosis; format: functional
Rattus norvegicus [27] = assay: Thrombin time of occlusion after intravenous administration in rat model of FeCl3-induced carotid thrombosis; format: functional
Rattus norvegicus [28] = assay: Time of occlusion after intravenous administration in rat model of FeCl3-induced carotid thrombosis; format: functional
How it was run: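 Rat carotid artery thrombosis induced with FeCl3. Compound given iv as a continuous infusion (µg/kg/min; vehicle 0.3% DMSO). Read-outs: incidence of occlusion, time to occlusion, thrombin time, aPTT (s) and plasma level (µM).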

[29] = Oral bioavailability (1 mg/kg) was determined in dog; conditions: in vivo
[30] = Oral bioavailability (5 mg/kg) was determined in rhesus; conditions: Macaca mulatta, rhesus monkey, in vivo

| SMILES | logP [1] | half-life [2] [h] | Ratio (Homo sapiens [4]) | Concentration (Homo sapiens [5]) [µM] | Ki (Prothrombin) [nM] | Cmax [11] [nM] | also measured |
| --- | --- | --- | --- | --- | --- | --- | --- |
| O=C(Cn1c(Cl)cnc(NCC(F)(F)c2cccc[n+]2[O-])c1=O)NCc1ccccc1C(F)(F)F | 2.24 | 3.7 | 0.05 | 0.93 | 3.6 | – | Cmax ([3]; 0.5 mg/kg): 1430 nM |
| O=C(Cn1c(Cl)cnc(NCC(F)(F)c2cccc[n+]2[O-])c1=O)NCc1ncccc1Cl | 0.75 | 5.5 | 1.3 | 0.47 | 2.9 | – | fraction unbound [6]: 0.5; fraction unbound [7]: 0.59; Vd [8]: 1.17 L/kg; clearance [9]: 3.03 mL/min/kg; Cmax ([3]; 0.7 mg/kg): 1090 nM; half-life [10]: 6 h |
| O=C(Cn1c(Cl)cnc(NCC(F)(F)c2cccc[n+]2[O-])c1=O)NCc1cccc(Cl)c1 | Not Active | 2.6 | 0 | 0.23 | 0.26 | – | Cmax ([3]; 0.5 mg/kg): 1910 nM |
| COc1ccccc1CNC(=O)Cn1c(Cl)cnc(NCC(F)(F)c2cccc[n+]2[O-])c1=O | 1.36 | 3.8 | 0.44 | 0.56 | 3 | – | Cmax ([3]; 0.5 mg/kg): 2480 nM |
| O=C(Cn1c(Cl)cnc(NCC(F)(F)c2cccc[n+]2[O-])c1=O)NCc1cccc(Br)c1 | 2.11 | 3.6 | 0.14 | 0.28 | 0.19 | 1010 | – |
| O=C(Cn1c(Cl)cnc(NCC(F)(F)c2cccc[n+]2[O-])c1=O)NCc1cc(F)ccc1F | Not Active | 3.9 | 0.05 | 0.43 | 2.4 | 2290 | – |
| O=C(Cn1c(Cl)cnc(NCC(F)(F)c2cccc[n+]2[O-])c1=O)NCc1ncccc1F | 0.19 | 2.5 | 6.5 | 0.54 | 3.1 | 1780 | fraction unbound [6]: 0.2; fraction unbound [7]: 0.3; Vd [8]: 1.13 L/kg; bioavailability [12]: 83%; clearance [9]: 4.91 mL/min/kg; half-life [10]: 2.9 h |
| CCOc1ccccc1CNC(=O)Cn1c(Cl)cnc(NCC(F)(F)c2cccc[n+]2[O-])c1=O | 1.91 | 1.2 | 0.08 | 0.87 | 5.2 | 770 | – |
| O=C(Cn1c(Cl)cnc(NCC(F)(F)c2cccc[n+]2[O-])c1=O)NCc1c(F)cccc1C(F)(F)F | 1.89 | 2.4 | 0 | 0.88 | 1.3 | – | Cmax ([3]; 0.7 mg/kg): 70 nM |
| O=C(Cn1c(Cl)cnc(NCC(F)(F)c2cccc[n+]2[O-])c1=O)NCc1cc(Cl)ccc1F | Not Active | 2.1 | 0 | 0.31 | 0.16 | 480 | – |
| O=C(Cn1c(Cl)cnc(NCC(F)(F)c2cccc[n+]2[O-])c1=O)NCc1ccc(F)c(Cl)c1 | 1.98 | 2.4 | 0 | 0.78 | 3.6 | 420 | – |
| O=C(Cn1c(Cl)cnc(NCC(F)(F)c2cccc[n+]2[O-])c1=O)NCc1c(F)ccc(F)c1F | 1.42 | 3.5 | 0.04 | 0.31 | 1.1 | 1510 | – |
| O=C(Cn1c(Cl)cnc(NCC(F)(F)c2ccccn2)c1=O)NCc1ncccc1F [DPOC-4088] | – | – | – | 0.78 | – | – | fraction unbound [6]: 0.67; fraction unbound [7]: 0.86; Vd [8]: 0.62 L/kg; clearance [9]: 2.2 mL/min/kg; half-life [10]: 4.5 h |
| O=C(Cn1c(Cl)cnc(NCC(F)(F)c2cccc[n+]2[O-])c1=O)NCc1cccc(F)c1 | Not Active | 4.1 | 0.71 | 0.86 | 7.3 | – | Cmax ([3]; 0.5 mg/kg): 1370 nM |
| O=C(Cn1c(Cl)cnc(NCC(F)(F)c2cccc[n+]2[O-])c1=O)NCc1cccc(Cl)c1Cl | 2.14 | 2.5 | 0.39 | 0.88 | 2 | 290 | – |
| O=C(Cn1c(Cl)cnc(NCC(F)(F)c2cccc[n+]2[O-])c1=O)NCc1ccccc1F | 1.39 | 4.9 | – | 0.4 | – | 3500 | Vd [13]: 0.49 L/kg; Cmax [14]: 1050 nM; clearance [15]: 1.55 mL/min/kg; clearance [16]: 43 mL/min/kg; clearance [17]: 19 mL/min/kg; Cmax [18]: 1940 nM; half-life [19]: 6.3 h; Cmax [20]: 3280 nM; bioavailability [21]: 52%; half-life [22]: 0.43 h; half-life [23]: 1.1 h; Vd [24]: 0.93 L/kg; Vd [25]: 1.5 L/kg; APTT (Rattus norvegicus [26]): 22.6 s; TT (Rattus norvegicus [27]): 59.3 s; TTO (Rattus norvegicus [28]): 15; bioavailability [29]: 40%; bioavailability [30]: 21% |

Source: ChEMBL document CHEMBL1136692, “Pharmacokinetic optimization of 3-amino-6-chloropyrazinone acetamide thrombin inhibitors. Implementation of P3 pyridine N-oxides to deliver an orally bioavailable series containing P1 N-benzylamides” (Bioorg Med Chem Lett, 2003)
